Source: ChEMBL document CHEMBL1177728, “Discovery and optimization of boronic acid based inhibitors of autotaxin” (J Med Chem, 2010)

Tests used:
Autotaxin [1] = target: T1, Autotaxin (Homo sapiens, UniProt Q13822); experiment: Inhibition of 6x-histidine-tagged human recombinant ATX expressed in HEK293 cells using bisP-nitrophenyl phosphate as a substrate; assay type: cell-based; conditions: read-out: IC50
Autotaxin [2] = target: T1, Autotaxin; experiment: Inhibition of 6x-histidine-tagged human recombinant ATX expressed in HEK293 cells at 5 uM by CPF assay; assay type: cell-based
How it was run: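 FRET substrate CPF4 at 2 μM with purified His-tagged ATX (~40 nM), run as the bis-pNPP format (pH 7.8 Tris-buffered saline, BSA-FAF, 3 h at room temperature). Fluorescence excited at 355 nm, emission 460 and 520 nm. Inhibitor at 5 μM final.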

Autotaxin [3] = target: T1, Autotaxin; experiment: Inhibition of 6x-histidine-tagged human recombinant ATX expressed in HEK293 cells using bisP-nitrophenyl phosphate as a substrate at 5 uM; assay type: cell-based
How it was run: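 bis-pNPP hydrolysis by purified His-tagged ATX (~40 nM) in Tris-buffered saline pH 7.8 with fatty-acid-free BSA 0.2 mg/mL. Bis-pNPP added as 2 mM stock, 3 h at room temperature. p-Nitrophenol read at 405 nm, corrected by 0 h absorbance. IC50 from 10 concentrations (0.025–100 μM); inhibition at 5 μM final; three independent experiments.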

Autotaxin [4] = target: T1, Autotaxin; experiment: Inhibition of 6x-histidine-tagged human recombinant ATX expressed in HEK293 cells assessed as lysophosphatidulcholine release; assay type: cell-based
How it was run: (§1)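 LPC (18:1) choline release: ATX (~40 nM) secreted by transfected HEK293 cells into serum-free medium, TALON-purified, in 50 mM Tris-HCl pH 7.4 with 0.01% Triton X-100. Substrate added as 80 μM LPC with 10 mM MgCl2 and CaCl2, 3 h at 37 C.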

Autotaxin [5] = target: T1, Autotaxin; experiment: Inhibition of 6x-histidine-tagged human recombinant ATX expressed in HEK293 cells assessed as residual enzyme activity by lysophosphatidulcholine release assay; assay type: cell-based
How it was run: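 Residual activity in the LPC (18:1) choline release assay with purified His-tagged ATX (~40 nM), pH 7.4 Tris with 0.01% Triton X-100, 3 h at 37 C. Inhibitor titrated at 10 concentrations, 0.01–30 μM. Choline detected at 405 nm via choline oxidase/HRP/ABTS.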

Autotaxin [6] = target: T1, Autotaxin; experiment: Inhibition of 6x-histidine-tagged human recombinant ATX expressed in HEK293 cells assessed as residual activity using bisP-nitrophenyl phosphate as a substrate; values are per cent of control
Autotaxin [7] = target: T1, Autotaxin; experiment: Inhibition of 6x-histidine-tagged human recombinant ATX expressed in HEK293 cells assessed as lysophosphatidulcholine release at 5 uM; assay type: cell-based
How it was run: as §1, with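 “C. Choline read at 405 nm by choline oxidase/HRP/ABTS with compound-absorbance correction. IC50 over 10 concentrations (0.01–30 μM); inhibition at 5 μM final.” for “C.”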

SMILES | IC50 (Autotaxin [1]) | inhibition (Autotaxin [2]) | inhibition (Autotaxin [3]) | IC50 (Autotaxin [4]) | Activity (Autotaxin [5]) | residual activity (Autotaxin [6]) | inhibition (Autotaxin [7])
CC(C)Cc1ccc(-c2n[nH]c3c2C(c2ccc(N(C)C)cc2)C(C#N)=C(N)O3)cc1 (centres undefined) | 46 nM | 77% | 87% |  |  |  | 
O=C(CSc1nc2ccc(N3C(=O)c4ccccc4C3=O)cc2s1)Nc1cccc(Cl)c1 | 261 nM | 66% | 71% |  |  |  | 
O=C(O)c1cccc(COc2ccc(/C=C3\SC(=O)N(Cc4ccc(F)cc4)C3=O)cc2)c1 |  |  |  | 1070 nM | 7% |  | 
COc1cc(/C=C2\SC(=O)N(Cc3ccc(Cl)cc3)C2=O)ccc1OCc1ccncc1 | 68 nM | 85% | 83% |  |  |  | 
Cn1c(=O)n(C)c2cc(/C=C3\SC(=O)N(Cc4ccccc4)C3=O)ccc21 | 111 nM | 55% | 75% |  |  |  | 
CCCCCCCC/C=C\CCCCCCCC(=O)OC[C@@H](O)COP(=O)(O)O |  | 67% | 80% |  |  | 39% | 
O=C1S/C(=C\c2ccc(OCc3ccccc3)cc2)C(=O)N1Cc1ccc(F)cc1 | 700 nM |  |  |  |  | 37% | 

Other lines, results leading:

IC50 (Autotaxin [1]) | inhibition (Autotaxin [2]) | inhibition (Autotaxin [3]) | IC50 (Autotaxin [4]) | Activity (Autotaxin [5]) | residual activity (Autotaxin [6]) | inhibition (Autotaxin [7]) | SMILES
 |  |  | 2050 nM | 42% |  |  | COc1cc(/C=C2\SC(=O)N(Cc3ccc(F)cc3)C2=O)ccc1OCc1cccc(C(=O)O)c1
442 nM |  |  | > 5000 nM | 56% | 33% |  | COc1cc(/C=C2\SC(=O)N(Cc3ccc([N+](=O)[O-])cc3)C2=O)ccc1OCc1ccc(C(=O)O)cc1
248 nM |  |  | 2900 nM | 29% | 9% |  | COc1cc(/C=C2\SC(=O)N(Cc3ccccc3)C2=O)ccc1OCc1ccc(C(=O)O)cc1
60900 nM |  |  |  |  | 31% |  | COC(=O)c1ccc(COc2ccc(/C=C3\SC(=O)N(Cc4ccc([N+](=O)[O-])cc4)C3=O)cc2OC)cc1
56 nM | 85% | 91% | 2500 nM | 35% | 10% | 55% | COc1cc(/C=C2\SC(=O)N(Cc3ccc(F)cc3)C2=O)ccc1OCc1ccc(C(=O)O)cc1
18200 nM |  |  | 13600 nM | 27% | 33% |  | COc1cc(/C=C2\SC(=O)N(Cc3ccc(C(C)(C)C)cc3)C2=O)ccc1OCc1ccc(C(=O)O)cc1
161 nM | 89% | 92% |  |  |  |  | CCOc1cc(/C=C2\SC(=O)N(Cc3ccccc3)C2=O)ccc1OCc1ccc(C(=O)O)cc1
2690 nM |  |  |  |  | 24% |  | COC(=O)c1ccc(COc2ccc(/C=C3\SC(=O)N(Cc4ccccc4)C3=O)cc2OC)cc1
 |  |  | 1630 nM | 40% |  |  | O=C(O)c1ccc(COc2ccc(/C=C3\SC(=O)N(Cc4ccc(F)cc4)C3=O)cc2)cc1
